Assay results as given in ChEMBL document CHEMBL4665670 (ACS Med Chem Lett, 2019).
Active and inactive are the calls of the source. No cut-off for these calls is given here.

How the values were obtained:
[1] = molecular target: T1, Tyrosine-protein kinase BTK (Homo sapiens, UniProt Q06187); assay: Inhibition of full length human unphosphorylated BTK using FITC-Ahx-TSELKKVVALYDYMPMNAND-NH2 as substrate incubated for 60 mins in presence of ATP at Km concentration
[2] = Intrinsic clearance in human liver microsomes; assay type: ADME, Microsome
[3] = molecular target: T1, Tyrosine-protein kinase BTK; assay: Inhibition of BTK in human whole blood assessed as reduction in polyclonal anti-IgM antibody/human IL4-stimulated CD69 cell surface expression on B cells incubated for 16 hrs by FACS analysis; assay type: tissue-based
[4] = Intrinsic clearance in rat liver microsomes; assay type: ADME, Microsome
[5] = Clearance in Sprague-Dawley rat at 1 mg/kg, iv measured up to 24 hrs by HPLC analysis; assay type: ADME, organism-based; conditions: in vivo
[6] = (§1) In vivo protein occupancy at BTK in Wistar Han rat spleen at 10 mg/kg, po measured after 5 hrs relative to control; assay type: functional
Procedure, shortened: (§2)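 BTK occupancy measured in spleen homogenates of female rats 5 h after a single 10 mg kg^-1 oral dose, relative to the respective vehicle control. Single-animal values, mean ± SD.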

Mus musculus [7] = assay: […] activity in ovalbumin-immunized po dosed C57Bl6 mouse assessed as reduction in skin swelling administered 2 h prior to OVA immunization and measured after 5 hrs by caliper method; assay type: functional, organism-based; conditions: dose mg/kg 6-60, time 2.0 hrs
Procedure, shortened: (§3)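 Mouse reverse passive Arthus reaction: acute FcγR-dependent hypersensitivity induced by intravenous ovalbumin antigen followed by intradermal polyclonal IgG anti-OVA antibody. Single oral dose given 2 h before induction; skin swelling measured 5 h after dosing, compared with vehicle control (SD shown).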

[8] = Terminal plasma concentration in ovalbumin-immunized C57Bl6 mouse at 6 mg/kg, po administered 2 h prior to OVA immunization and measured after 5 hrs; assay type: ADME, organism-based; conditions: read-out: Cp(T)
Procedure, shortened: (§4)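 Terminal blood drug concentrations taken in the mouse reverse passive Arthus study (i.v. OVA plus intradermal IgG anti-OVA), after a single oral dose of 6, 20 or 60 mg/kg given 2 h before induction, sampled 5 h after dosing.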

[9] = molecular target: T1, Tyrosine-protein kinase BTK; assay: Irreversible inhibition of human BTK kinase domain by LC/MS analysis
[10] = Oral bioavailability in Sprague-Dawley rat at 3 mg/kg measured up to 24 hrs by HPLC analysis; assay type: ADME, organism-based; conditions: in vivo
[11] = molecular target: Receptor tyrosine-protein kinase erbB-2 (Homo sapiens) (UniProt P04626); assay: Inhibition of ERBB2 (unknown origin)
Chain of Receptor tyrosine-protein kinase erbB-2 (Homo sapiens) (P04626 whole entry): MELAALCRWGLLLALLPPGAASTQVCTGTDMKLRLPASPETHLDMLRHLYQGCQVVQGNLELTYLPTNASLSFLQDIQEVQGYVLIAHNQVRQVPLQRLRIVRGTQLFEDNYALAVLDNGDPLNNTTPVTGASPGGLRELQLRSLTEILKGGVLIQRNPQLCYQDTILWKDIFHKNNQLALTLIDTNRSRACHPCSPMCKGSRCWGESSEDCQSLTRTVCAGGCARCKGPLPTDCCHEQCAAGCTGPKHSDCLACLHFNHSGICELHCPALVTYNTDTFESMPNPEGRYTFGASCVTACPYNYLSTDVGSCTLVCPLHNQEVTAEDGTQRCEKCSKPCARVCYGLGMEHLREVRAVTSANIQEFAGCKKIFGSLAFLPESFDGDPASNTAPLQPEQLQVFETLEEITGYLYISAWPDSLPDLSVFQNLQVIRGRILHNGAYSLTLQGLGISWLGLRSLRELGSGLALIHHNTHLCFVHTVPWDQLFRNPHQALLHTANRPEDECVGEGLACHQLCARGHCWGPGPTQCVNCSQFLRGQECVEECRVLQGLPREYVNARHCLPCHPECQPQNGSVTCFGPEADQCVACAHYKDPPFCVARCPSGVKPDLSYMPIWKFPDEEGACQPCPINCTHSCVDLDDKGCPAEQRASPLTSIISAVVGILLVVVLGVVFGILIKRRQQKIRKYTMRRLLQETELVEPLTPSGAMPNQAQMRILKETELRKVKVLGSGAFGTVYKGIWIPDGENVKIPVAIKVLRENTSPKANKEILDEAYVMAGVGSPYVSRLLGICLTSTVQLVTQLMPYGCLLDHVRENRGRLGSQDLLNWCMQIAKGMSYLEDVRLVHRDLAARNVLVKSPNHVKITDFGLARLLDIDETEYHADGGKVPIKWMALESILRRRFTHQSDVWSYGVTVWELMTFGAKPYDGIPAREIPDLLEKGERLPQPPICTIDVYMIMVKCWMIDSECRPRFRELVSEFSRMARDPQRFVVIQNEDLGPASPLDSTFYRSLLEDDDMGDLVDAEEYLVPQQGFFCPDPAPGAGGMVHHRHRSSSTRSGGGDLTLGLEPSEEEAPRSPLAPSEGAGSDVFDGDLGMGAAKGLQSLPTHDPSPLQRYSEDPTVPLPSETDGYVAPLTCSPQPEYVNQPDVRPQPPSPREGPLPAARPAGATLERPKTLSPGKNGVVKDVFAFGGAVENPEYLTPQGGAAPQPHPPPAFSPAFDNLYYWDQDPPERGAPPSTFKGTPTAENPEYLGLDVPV

[12] = Intrinsic clearance in mouse liver microsomes; assay type: ADME, Microsome
[13] = molecular target: T2, Epidermal growth factor receptor (Homo sapiens, UniProt P00533); assay: Inhibition of EGF-induced EGFR phosphorylation in human A431 cells preincubated for 24 hrs followed by EGF stimulation and measured after 10 mins by HTRF based immunoassay; assay type: cell-based
T2 sequence (P00533 whole entry): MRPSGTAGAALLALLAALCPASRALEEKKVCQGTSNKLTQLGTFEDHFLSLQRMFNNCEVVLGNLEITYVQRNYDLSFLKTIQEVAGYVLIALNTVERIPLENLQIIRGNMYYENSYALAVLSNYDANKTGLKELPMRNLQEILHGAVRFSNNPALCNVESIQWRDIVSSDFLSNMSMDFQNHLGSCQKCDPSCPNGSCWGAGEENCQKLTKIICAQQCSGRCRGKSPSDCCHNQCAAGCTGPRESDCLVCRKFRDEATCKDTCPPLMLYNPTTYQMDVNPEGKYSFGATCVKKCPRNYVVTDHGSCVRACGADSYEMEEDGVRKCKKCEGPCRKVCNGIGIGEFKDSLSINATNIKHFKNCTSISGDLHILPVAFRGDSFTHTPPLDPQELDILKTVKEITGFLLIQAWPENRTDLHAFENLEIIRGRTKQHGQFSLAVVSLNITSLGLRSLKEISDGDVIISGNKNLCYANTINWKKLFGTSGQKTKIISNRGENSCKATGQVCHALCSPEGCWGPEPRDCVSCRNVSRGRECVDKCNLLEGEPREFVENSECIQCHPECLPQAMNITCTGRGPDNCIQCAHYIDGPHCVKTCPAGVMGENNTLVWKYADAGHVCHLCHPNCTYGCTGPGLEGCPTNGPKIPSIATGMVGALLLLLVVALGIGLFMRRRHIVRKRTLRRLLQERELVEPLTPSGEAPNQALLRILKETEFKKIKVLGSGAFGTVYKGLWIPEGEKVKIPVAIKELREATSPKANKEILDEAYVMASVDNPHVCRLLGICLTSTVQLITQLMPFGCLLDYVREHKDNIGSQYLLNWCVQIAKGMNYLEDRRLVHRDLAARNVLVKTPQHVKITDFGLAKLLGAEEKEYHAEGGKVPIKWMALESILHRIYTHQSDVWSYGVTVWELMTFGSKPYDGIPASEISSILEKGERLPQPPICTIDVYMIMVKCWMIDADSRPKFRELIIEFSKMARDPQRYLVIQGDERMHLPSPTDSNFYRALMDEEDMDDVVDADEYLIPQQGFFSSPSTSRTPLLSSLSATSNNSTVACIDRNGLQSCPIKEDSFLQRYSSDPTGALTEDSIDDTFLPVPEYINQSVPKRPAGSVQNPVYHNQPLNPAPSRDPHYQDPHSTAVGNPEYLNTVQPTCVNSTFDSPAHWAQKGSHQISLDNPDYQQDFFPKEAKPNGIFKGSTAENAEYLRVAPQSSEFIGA

[14] = Terminal plasma concentration in ovalbumin-immunized C57Bl6 mouse at 20 mg/kg, po administered 2 h prior to OVA immunization and measured after 5 hrs; assay type: ADME, organism-based; conditions: read-out: Cp(T); procedure, shortened: as §4
[15] = molecular target: Receptor tyrosine-protein kinase erbB-4 (Homo sapiens, UniProt Q15303); assay: Inhibition of ERBB4 (unknown origin)
Chain of Receptor tyrosine-protein kinase erbB-4 (Q15303 whole entry): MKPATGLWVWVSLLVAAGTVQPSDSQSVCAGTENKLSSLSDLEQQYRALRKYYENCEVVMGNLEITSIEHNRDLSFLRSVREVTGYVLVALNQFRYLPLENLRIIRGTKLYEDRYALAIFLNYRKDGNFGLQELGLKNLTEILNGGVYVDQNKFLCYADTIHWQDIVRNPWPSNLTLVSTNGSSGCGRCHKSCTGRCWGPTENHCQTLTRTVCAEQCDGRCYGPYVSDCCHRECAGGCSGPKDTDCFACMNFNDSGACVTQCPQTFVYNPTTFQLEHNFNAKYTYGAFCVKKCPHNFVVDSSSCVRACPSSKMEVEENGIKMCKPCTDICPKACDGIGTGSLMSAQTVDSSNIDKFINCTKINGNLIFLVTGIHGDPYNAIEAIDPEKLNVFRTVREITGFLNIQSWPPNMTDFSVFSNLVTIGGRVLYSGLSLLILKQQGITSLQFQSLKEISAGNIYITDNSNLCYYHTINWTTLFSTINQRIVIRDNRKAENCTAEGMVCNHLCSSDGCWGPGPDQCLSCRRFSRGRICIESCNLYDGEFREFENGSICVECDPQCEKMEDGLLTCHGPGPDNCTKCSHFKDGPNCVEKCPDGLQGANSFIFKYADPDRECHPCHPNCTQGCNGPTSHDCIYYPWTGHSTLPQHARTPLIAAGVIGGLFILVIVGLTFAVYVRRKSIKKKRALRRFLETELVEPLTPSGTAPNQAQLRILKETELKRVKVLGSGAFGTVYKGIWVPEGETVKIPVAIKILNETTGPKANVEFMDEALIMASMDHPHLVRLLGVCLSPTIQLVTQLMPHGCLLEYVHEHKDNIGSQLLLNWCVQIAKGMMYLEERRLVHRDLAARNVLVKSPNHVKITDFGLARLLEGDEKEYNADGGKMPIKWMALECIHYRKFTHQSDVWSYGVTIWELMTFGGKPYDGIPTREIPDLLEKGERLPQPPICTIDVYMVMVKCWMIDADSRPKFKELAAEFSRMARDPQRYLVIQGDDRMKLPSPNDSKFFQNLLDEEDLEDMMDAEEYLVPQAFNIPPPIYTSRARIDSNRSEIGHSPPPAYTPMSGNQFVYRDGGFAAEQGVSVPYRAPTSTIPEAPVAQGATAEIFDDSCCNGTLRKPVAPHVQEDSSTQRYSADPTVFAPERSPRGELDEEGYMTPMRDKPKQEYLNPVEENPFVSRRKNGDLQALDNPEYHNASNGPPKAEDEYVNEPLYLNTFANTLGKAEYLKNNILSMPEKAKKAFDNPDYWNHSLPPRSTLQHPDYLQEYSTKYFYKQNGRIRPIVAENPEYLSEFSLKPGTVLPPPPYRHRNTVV

[16] = molecular target: T3, Tyrosine-protein kinase JAK3 (Homo sapiens) (UniProt P52333); assay: Inhibition of JAK3 (unknown origin)
T3 sequence (whole entry): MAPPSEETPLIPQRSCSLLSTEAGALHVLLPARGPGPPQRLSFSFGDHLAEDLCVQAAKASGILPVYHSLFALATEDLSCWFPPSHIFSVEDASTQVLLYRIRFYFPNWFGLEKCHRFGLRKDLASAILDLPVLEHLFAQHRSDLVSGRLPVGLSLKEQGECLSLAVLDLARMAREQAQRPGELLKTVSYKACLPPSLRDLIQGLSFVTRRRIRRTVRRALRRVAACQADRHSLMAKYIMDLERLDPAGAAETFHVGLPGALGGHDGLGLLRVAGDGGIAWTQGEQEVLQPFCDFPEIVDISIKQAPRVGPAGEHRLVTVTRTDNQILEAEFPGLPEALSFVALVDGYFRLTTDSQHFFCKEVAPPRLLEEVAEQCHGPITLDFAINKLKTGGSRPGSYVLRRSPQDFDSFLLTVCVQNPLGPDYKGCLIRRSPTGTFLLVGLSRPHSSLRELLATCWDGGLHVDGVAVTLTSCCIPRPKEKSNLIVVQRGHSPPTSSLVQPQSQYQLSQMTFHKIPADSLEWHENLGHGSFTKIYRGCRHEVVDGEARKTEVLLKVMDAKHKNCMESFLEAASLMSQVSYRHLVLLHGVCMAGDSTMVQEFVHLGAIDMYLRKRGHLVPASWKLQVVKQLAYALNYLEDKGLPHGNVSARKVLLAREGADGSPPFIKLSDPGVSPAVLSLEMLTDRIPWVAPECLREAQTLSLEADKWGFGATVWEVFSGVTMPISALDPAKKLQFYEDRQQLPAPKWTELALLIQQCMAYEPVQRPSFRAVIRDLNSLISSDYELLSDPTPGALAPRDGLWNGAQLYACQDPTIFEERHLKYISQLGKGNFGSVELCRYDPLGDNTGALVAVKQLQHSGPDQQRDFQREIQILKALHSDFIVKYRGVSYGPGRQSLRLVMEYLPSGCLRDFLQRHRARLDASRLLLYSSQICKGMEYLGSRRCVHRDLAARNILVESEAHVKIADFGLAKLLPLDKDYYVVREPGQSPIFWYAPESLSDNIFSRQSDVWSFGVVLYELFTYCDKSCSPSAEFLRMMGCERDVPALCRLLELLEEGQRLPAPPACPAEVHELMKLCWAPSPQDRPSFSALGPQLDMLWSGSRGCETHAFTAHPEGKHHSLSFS

[17] = molecular target: T1, Tyrosine-protein kinase BTK; assay: Inhibition of BTK in vitamin D3 differentiated human THP1 cells assessed as inhibition of FCgammaR-induced IL8 production measured after 24 hrs by immunoblot analysis
[18] = Clearance in Sprague-Dawley rat at 3 mg/kg, po measured up to 24 hrs by HPLC analysis; assay type: ADME, organism-based; conditions: in vivo
Mus musculus [19] = assay: […] activity in ovalbumin-immunized C57Bl6 mouse assessed as reduction in skin swelling at 60 mg/kg, po administered 2 h prior to OVA immunization and measured after 5 hrs by caliper method relative to control; assay type: functional; set-up: scale not given: the % may be the effect or the level left; procedure, shortened: as §3
[20] = Terminal plasma concentration in ovalbumin-immunized C57Bl6 mouse at 60 mg/kg, po administered 2 h prior to OVA immunization and measured after 5 hrs; assay type: ADME, organism-based; conditions: read-out: Cp(T); procedure, shortened: as §4
Rattus norvegicus = assay: as §1; assay type: functional; procedure, shortened: as §2
[21] = molecular target: T2, Epidermal growth factor receptor; assay: Inhibition of EGFR (unknown origin)
Mus musculus [22] = assay: […] activity in ovalbumin-immunized C57Bl6 mouse assessed as reduction in skin swelling at 30 mg/kg, po administered 2 h prior to OVA immunization and measured after 5 hrs by caliper method relative to control; assay type: functional; set-up: scale not given: the % may be the effect or the level left; procedure, shortened: as §3
[23] = Terminal plasma concentration in ovalbumin-immunized C57Bl6 mouse at 30 mg/kg, po administered 2 h prior to OVA immunization and measured after 5 hrs; assay type: ADME, organism-based; conditions: read-out: Cp(T)
Procedure, shortened: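 Mice received a single oral dose 2 h before induction of the reverse passive Arthus reaction, which was intravenous ovalbumin followed by intradermal polyclonal IgG anti-OVA antibody. Terminal blood compound concentration was measured 5 h after dosing and reported in nM.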

T1 sequence (Q06187 whole entry): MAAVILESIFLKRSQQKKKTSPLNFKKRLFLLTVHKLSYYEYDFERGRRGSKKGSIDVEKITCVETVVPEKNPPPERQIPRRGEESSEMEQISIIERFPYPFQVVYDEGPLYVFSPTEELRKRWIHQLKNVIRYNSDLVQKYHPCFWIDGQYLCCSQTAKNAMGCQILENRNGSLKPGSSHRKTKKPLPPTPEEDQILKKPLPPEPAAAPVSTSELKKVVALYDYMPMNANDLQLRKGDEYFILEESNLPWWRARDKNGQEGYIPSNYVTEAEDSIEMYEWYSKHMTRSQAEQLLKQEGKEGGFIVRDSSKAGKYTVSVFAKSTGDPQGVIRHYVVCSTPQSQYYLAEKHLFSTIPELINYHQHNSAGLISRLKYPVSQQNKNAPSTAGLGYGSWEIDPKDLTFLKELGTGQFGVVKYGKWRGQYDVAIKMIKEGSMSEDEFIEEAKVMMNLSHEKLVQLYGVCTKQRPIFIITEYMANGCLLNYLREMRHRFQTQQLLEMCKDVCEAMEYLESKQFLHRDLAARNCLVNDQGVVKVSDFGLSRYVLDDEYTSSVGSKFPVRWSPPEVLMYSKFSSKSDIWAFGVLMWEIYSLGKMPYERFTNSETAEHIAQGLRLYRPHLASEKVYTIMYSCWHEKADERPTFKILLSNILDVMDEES

Compound | IC50 [1] [µM] | Intrinsic clearance (CLint) [2] [µL/min/mg] | IC50 [3] [µM] | Intrinsic clearance (CLint) [4] [µL/min/mg] | clearance [5] [mL/min/kg] | Activity [6] [%] | other results
C=CC(=O)N1CCCC(c2c[nH]c3ncnc(-c4cc(F)cc(NC(=O)c5ccc(C6CC6)cc5)c4C)c23)C1 (stereo not given) | 0.39 | 603 | 8 | > 700 |  |  | 
C=CC(=O)N(C)Cc1c[nH]c2ncnc(-c3cccc(NC(=O)c4ccc(C5CC5)cc4)c3C)c12 | 0.19 | 252 | 7.47 | 578 |  |  | 
C=CC(=O)N(C)Cc1c[nH]c2ncnc(-c3cc(F)cc(NC(=O)c4ccc(C5CC5)cc4)c3C)c12 | 0.026 | 308 | 1.26 | > 700 |  |  | 
C=CC(=O)N(C)C(=O)Cc1c[nH]c2ncnc(-c3cc(F)cc(NC(=O)c4ccc(C5CC5)cc4)c3C)c12 | 0.0012 | 39 | 0.016 | 98 | 300 | 44 | 
C=CC(=O)N(C)Cc1c[nH]c2ncnc(-c3cccc(NC(=O)c4ccc(C(C)(C)C)cc4)c3C)c12 |  | > 700 | 0.934 | 693 |  |  | Activity (Mus musculus [7]): Dose-dependent effect; concentration at 2 h [8]: 4 nM; inhibition [9]: Active; bioavailability [10]: 2%; inhibition [11]: inactive; CLH [12]: 554 µL/min/mg; IC50 [13]: > 8 µM; concentration at 2 h [14]: 14 nM; IC50 [15]: > 10 µM; inhibition [16]: inactive; IC50 [17]: 0.08 µM; CL/F [18]: > 300 mL/min/kg; Activity (Mus musculus [19]): 65%; concentration at 2 h [20]: 118 nM; Activity (Rattus norvegicus): inactive; IC50 [21]: > 10 µM
C=CC(=O)N1CC(O)(c2c[nH]c3ncnc(-c4cc(F)cc(NC(=O)c5ccc(C6CC6)cc5)c4C)c23)C1 | 0.0014 | 3 | 0.303 | 41 | 183 |  | 
CCC(=O)N(C)Cc1c[nH]c2ncnc(-c3cccc(NC(=O)c4ccc(C(C)(C)C)cc4)c3C)c12 | 3.9 |  |  |  |  |  | 
C=CC(=O)N1CCC[C@@H](n2nc(-c3ccc(Oc4ccccc4)cc3)c3c(N)ncnc32)C1 [IBRUTINIB] |  |  |  |  |  | 93 | Activity (Mus musculus [22]): 84%; concentration at 2 h [23]: 187 nM
C/C=C/C(=O)N1CC=C(c2c[nH]c3ncnc(-c4cc(F)cc(NC(=O)c5ccc(C6CC6)cc5)c4C)c23)CC1 | 0.006 | 459 | 0.066 | 127 | > 300 | 70 | 
C=CC(=O)N1CC=C(c2c[nH]c3ncnc(-c4cc(F)cc(NC(=O)c5ccc(C6CC6)cc5)c4C)c23)CC1 |  | 660 |  | 408 | > 300 | 96 | 
Cc1c(NC(=O)c2ccc(C3CC3)cc2)cc(F)cc1-c1ncnc2[nH]cc(C3=CCN(C(=O)/C=C/CN4CCCC4)CC3)c12 | 0.0006 | > 700 | 0.026 | 628 | 176 |  | Activity (Rattus norvegicus): inactive
C=CC(=O)N1CCC(c2c[nH]c3ncnc(-c4cc(F)cc(NC(=O)c5ccc(C6CC6)cc5)c4C)c23)CC1 | 0.001 | 126 | 0.019 | 578 |  |  | 
C=CC(=O)N1CCC(c2c[nH]c3ncnc(-c4cc(F)cc(NC(=O)c5ccc(C6CC6)cc5)c4C)c23)C1 (stereo not given) | 0.005 | 111 | 0.225 | 171 |  |  | 
